Data from ChEMBL document CHEMBL1142544 (J Med Chem, 2008).
Activity calls are given as the source filed them. The rule behind the calls is not given here.

Columns and labels:
[1] = Cytotoxicity against human CFU-GM cells at 100 uM after 7 days
BT-549 [2] = experiment: Antitumor activity against human BT-549 cells xenografted SCID mouse assessed as survival time prolongation at 2 ug, ip; format: functional, cell-based
Outline: (§1)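 SCID mice were conditioned by irradiation and anti-asialo-GM1 monoclonal antibody. On day 0 they received a single ip injection of BT549 breast cancer cells (2 × 10⁶/mouse). Drug was given ip (2 µg or 5 µg) with the tumor cells, alone or with ip human rIL-2 (300 ng). Where indicated, purified human γδ T cells (2 × 10⁷/mouse) were added. Cells and drug were reinjected every 15 days, with IL-2 on the same day and days 3 and 6 after. Read-out was mean survival time in days.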

K562 [3] = experiment: Induction of apoptosis in human K-562 cells expressing Bcr-Abl at <50 uM by flow cytometry; format: functional, cell-based
K562 [4] = experiment: Induction of apoptosis in human K-562 cells expressing Bcr-Abl at 100 uM by flow cytometry; format: functional
Outline: (§2)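 Tumor cells were exposed to 100 µM compound. Cells (1 × 10⁶) were washed in PBS, pelleted at 200g for 5 min, and stained with FITC-annexin V plus propidium iodide for 15 min at 20 °C. The percentage of annexin-V-positive cells was measured by flow cytometry.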

BT-549 [5] = experiment: Antitumor activity against human BT-549 cells xenografted SCID mouse co-transfected with human gamma delta T lymphocytes assessed as survival time prolongation at 2 ug, ip; format: functional, cell-based
Outline: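 SCID mice conditioned by irradiation plus anti-asialo-GM1 antibody; day 0 single i.p. BT549 (2 × 10⁶/mouse) with concomitant i.p. drug (2 µg), ± rIL-2 (300 ng), plus highly purified human γδ T cells (2 × 10⁷/mouse). γδ T cells and drug re-injected every 15 days; rIL-2 the same day and 3 and 6 days after each. Read-out: mean survival time (days).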

CCRF-CEM = experiment: Induction of apoptosis in human CCRF-CEM cells at 100 uM by flow cytometry; format: functional
Outline: as §2

[6] = Induction of apoptosis in human CEM-VBL300 cells expressing p-glycoprotein at 100 uM by flow cytometry; format: functional
Outline: as §2

HuT78 = experiment: Induction of apoptosis in human HUT78 cells at 100 uM by flow cytometry; format: functional
Outline: as §2

[7] = Stimulation of human Vgamma9Vdelta2 T lymphocytes assessed as gamma delta expansion factor after 7 days; format: functional
BT-549 [8] = experiment: Antitumor activity against human BT-549 cells xenografted SCID mouse assessed as survival time prolongation at 2 ug, ip
[9] = biological target: T1, Farnesyl pyrophosphate synthase (Homo sapiens, UniProt P14324); experiment: Inhibition of human FPP synthase expressed in Escherichia coli BL21 (DE3)
T1 sequence (P14324 whole entry): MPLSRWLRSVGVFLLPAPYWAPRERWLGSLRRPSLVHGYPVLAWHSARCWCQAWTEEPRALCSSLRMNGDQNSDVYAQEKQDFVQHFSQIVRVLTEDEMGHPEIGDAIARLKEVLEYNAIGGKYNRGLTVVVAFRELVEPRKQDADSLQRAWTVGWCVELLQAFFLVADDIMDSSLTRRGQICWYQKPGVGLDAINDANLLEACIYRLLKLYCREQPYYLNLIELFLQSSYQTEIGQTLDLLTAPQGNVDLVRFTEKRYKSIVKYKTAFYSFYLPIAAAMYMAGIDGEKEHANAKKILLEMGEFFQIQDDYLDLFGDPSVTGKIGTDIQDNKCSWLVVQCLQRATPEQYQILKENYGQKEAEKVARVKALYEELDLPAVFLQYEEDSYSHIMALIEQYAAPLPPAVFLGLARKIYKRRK

BT-549 [10] = experiment: Antitumor activity against human BT-549 cells xenografted SCID mouse co-transfected with human gamma delta T lymphocytes assessed as survival time prolongation at 2 ug, ip coadministered with human recombinant IL2; format: functional, organism-based
Outline: as §1

BT-549 [11] = experiment: Antitumor activity against human BT-549 cells xenografted SCID mouse co-transfected with human gamma delta T lymphocytes assessed as survival time prolongation at 5 ug, ip; format: functional, cell-based
Outline: as §1

BT-549 [12] = experiment: Antitumor activity against human BT-549 cells xenografted SCID mouse co-transfected with human gamma delta T lymphocytes assessed as survival time prolongation at 5 ug, ip coadministered with human recombinant IL2; format: functional, organism-based
Outline: as §1

**Q.** For O=P(O)(O)C(Cn1ccnc1)P(=O)(O)O, which Activity [1] is on record?
**A.** The Activity was 15%.

**Q.** And the Activity (BT-549 [2])?
**A.** Its Activity is “inactive”.

**Q.** And the Activity (K562 [3])?
**A.** Its Activity is “inactive”.

**Q.** And the Activity (K562 [4])?
**A.** Its Activity is 15%.

**Q.** And the Activity (BT-549 [5])?
**A.** The Activity was “Active”.

**Q.** What about the Activity (CCRF-CEM) of the same compound?
**A.** Its Activity is 22%.

**Q.** What about the Activity [6] of the same compound?
**A.** Its Activity is 37%.

**Q.** What about the Activity (HuT78) of the same compound?
**A.** The Activity was 40%.

**Q.** And the Activity [7]?
**A.** Its Activity is 0.001 µM.

**Q.** And the Activity (BT-549 [8])?
**A.** Its Activity is “inactive”.

**Q.** With O=P(O)(O)C(Cn1cnc2c(Cl)ncnc21)P(=O)(O)O as the compound, how does the IC50 [9] read?
**A.** The IC50 was 883 nM.

**Q.** And the Activity [7]?
**A.** The Activity was 0.1 µM.

**Q.** With O.O=P(O)(O)C(O)(Cn1ccnc1)P(=O)(O)O [ZOLEDRONIC ACID] as the compound, how does the Activity [1] read?
**A.** The Activity was 18%.

**Q.** And the Activity (BT-549 [2])?
**A.** Its Activity is “inactive”.

**Q.** And the Activity (K562 [3])?
**A.** Its Activity is “inactive”.

**Q.** And the Activity (BT-549 [10])?
**A.** The Activity was “Active”.

**Q.** And the Activity (BT-549 [11])?
**A.** The Activity was “inactive”.

**Q.** And the Activity (K562 [4])?
**A.** Its Activity is 16%.

**Q.** And the Activity (BT-549 [12])?
**A.** The Activity was “Active”.

**Q.** What about the Activity (CCRF-CEM) of the same compound?
**A.** Its Activity is 20%.

**Q.** And the Activity [6]?
**A.** Its Activity is 22%.

**Q.** And the Activity (HuT78)?
**A.** Its Activity is 24%.

**Q.** What about the Activity [7] of the same compound?
**A.** The Activity was 0.1 µM.

**Q.** What about the Activity (BT-549 [8]) of the same compound?
**A.** Its Activity is “inactive”.

**Q.** What does the source list for O=P(O)(O)C(Cn1cccn1)P(=O)(O)O?
**A.** IC50 [9]: 3070 nM; Activity [7]: >10 µM

**Q.** What does the source list for O=P(O)(O)C(Cn1cnc2ccccc21)P(=O)(O)O?
**A.** IC50 [9]: 16.1 nM; Activity [7]: 1 µM

**Q.** Which IC50 [9] does the source give for O=P(O)(O)C(Cn1cnc2cncnc21)P(=O)(O)O here?
**A.** The IC50 was 388 nM.

**Q.** What about the Activity [7] of the same compound?
**A.** Its Activity is 0.2 µM.

**Q.** What does the source list for O=P(O)(O)C(CSc1ncc[nH]1)P(=O)(O)O?
**A.** IC50 [9]: 28.1 nM; Activity [7]: >10 µM
